HKDC1 inh – inhibitors of human hexokinase HKDC1. Q2TB90. 340,000 tested, 0.16% active. recombinant HKDC1, G6PDH/diaphorase resazurin coupled fluorescence. inhibition, % at 20 µM. AID 493160;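 active = inhibition above about 35% when tested at 20 µM, limit read from the data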;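 note: plate controls were DMSO wells with enzyme for no effect and DMSO wells lacking enzyme for full effect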
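Material – in-house recombinant HK5 (HKDC1) enzyme · Quantity – HKDC1 at 5 µg/mL · Buffer or medium – pH 8.0 Tris buffer with 10 mM MgCl2 · Reagent – glucose with 1 mM ATP · Dosing – single 20 µM dose · Times – reaction time 90 min, room temperature, protected from light · Technique – resorufin fluorescence at 613 nm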
ATG4B inhibitor – blocks human ATG4B protease cleavage of LC3 substrate; Q9Y4P1; ATG4B cleavage of LC3-PLA2, NBD-HPC fluorescence, 1 h; inhibition, % at 8.33 µM; 340,000 tested, 0.51% active; AID 504462; in the data active = inhibition above about 40%
PfGluPho inh – PfG6PD (Plasmodium falciparum) enzyme inhibition; PfGluPho enzyme, NADPH resazurin-diaphorase fluorescence; 350,000 tested, 0.78% active; inhibition, % at 20 µM;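 active = inhibition reaching at least a set limit at 20 µM in the primary screen, cut at about 59% in these data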;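 note: 0% = DMSO wells with substrate and 100% = DMSO wells lacking glucose-6-phosphate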
PKA-R1A act – PKA-R1A complex activation; P00514+P68181; PKA-R1A dissociation, Cy5-IP20 fluorescence polarization; scaled: DMSO 0%, 113 µM cGMP 100%; activation, % at 11.4 µM; 340,000 tested, 0.083% active;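 active = percent activation above the mean of all tested compounds plus 3 SD, cut at about 19% in these data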;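 note: higher means more PKAc released from R1A so a rise in polarization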
T cell modulator – modulates CD8 T cell binding to vesicles; 2C CD8+ T cell-vesicle binding, flow cytometry; stronger effect = lower value; response (vesicle binding), % at 7 µM; 330,000 tested, 0.068% active;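 active = response, share of CD8 T cells binding vesicles, and their 90th percentile fluorescence all below set limits, cut at about 80% in these data, passing the limit was not always enough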;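 note: values below 100% mean blocked vesicle binding to the CD8+ T cells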
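Benchmarks: naked versus QL9-loaded vesicles / Assay system: purified 2C TCR transgenic mouse naive CD8+ T cells / Technique: high-throughput flow cytometry with anti-B7-1 and anti-CD8 staining / Timing: Cell–vesicle co-incubation 1.5 h at 37 °C, staining 20 min on ice / Read-out: percent CD8+ FL2 mean versus row control / Probe or stimulus: QL9-loaded Drosophila micro-vesicles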
PKA-R2B act – activators of human PKA-R2B complex; P22694+P31323; PKA-R2B holoenzyme dissociation, Cy5-IP20 fluorescence polarization; R2B truncated from residue 108, S112A mutant; 0% DMSO only, 100% 113 µM cGMP; 340,000 tested, 0.079% active; activation, % at 11.4 µM; AID 504700;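 active = activation above a cutoff set at the mean over all compounds plus 3 SD, cut at about 18% in these data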;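 note: higher means more holoenzyme dissociation and a rise in polarization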
ATG4B conf – ATG4B (human) inhibition, single-dose confirmed; inhibition, % at 8.33 µM; AID 504757; ATG4B protease fluorescent substrate cleavage assay; shares compounds with ATG4B inhibitor; 320 tested, 92% active; in the data active = inhibition above about 39%
PLA2 counter – inhibits human PLA2, flagging false ATG4B inhibitors; shares compounds with ATG4B inhibitor; purified PLA2, NBD-C6-HPC fluorescence, 45 min; inhibition, % at 8.33 µM; 1,600 tested, 66% active; AID 588402; in the data active = inhibition above about 50%
Target sequence (P04054 whole entry, looked up): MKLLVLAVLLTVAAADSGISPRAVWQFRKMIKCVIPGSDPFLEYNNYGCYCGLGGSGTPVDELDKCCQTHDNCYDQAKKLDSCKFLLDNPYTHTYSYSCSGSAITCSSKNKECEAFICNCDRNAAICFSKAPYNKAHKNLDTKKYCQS
The depositor's hits bear a star; i = inactive; x = no result given. Rows were chosen to be rich in hits. Some 1.6% of all compounds tested hit in one or more screens of this group.

SMILES | HKDC1 inh | ATG4B inhibitor | PfGluPho inh | PKA-R1A act | T cell modulator | PKA-R2B act | PLA2 counter | others
CCN1/C(=C/C=C/C=C/c2sc3ccccc3[n+]2CC)Sc2ccccc21 | x | x | x | x | 852 | x | x
Cc1ccccc1OCCC(=O)OCC(=O)c1c(N)n(CC(C)C)c(=O)n(C)c1=O | -3 | -2 | 14 | -7 | 204 | 8 | x
O=C1c2ccccc2C(=O)N1OS(=O)(=O)c1ccccc1 | x | x | x | x | 333 | x | x
O=C(Nc1cccc([N+](=O)[O-])c1)C1C2CC/C=C\CCC21 (stereo not drawn) | -2 | 54* | 17 | -10 | 330 | -6 | 66*
O=C(Nc1cccc(Cl)c1N1CCCC1)c1ccco1 | 2 | 63* | -15 | -1 | 135 | -3 | 68*
O=C(O)c1ccc(N/N=C/c2ccc(OC(=O)c3ccccc3Cl)cc2)cc1 | 9 | 94* | -9 | -11 | 474 | -17 | 96*
Cc1noc(C)c1CSc1nc2ccccc2c(=O)n1-c1ccc(F)cc1F | 4 | 59* | 10 | -10 | 164 | 1 | 67*
CCCCNC(=O)/C=C1\Sc2ccccc2NC1=O | 5 | -6 | 18 | 0 | 351 | -3 | x
O=C(NNCc1ccc(O)cc1)c1ccccc1Cl | 0 | -4 | 5 | 0 | 502 | -4 | x
C#CCOCCOCCOCCNc1nc(N2CCN(C(=O)CCCCCCCCCCNC(=O)[C@@H](CCSC)n3cc(CCO)nn3)CC2)nc(N2CCN(C(=O)CCCCCCCCCCNC(=O)[C@H]([C@@H](C)CC)n3cc(CCCCN=C(N)N)nn3)CC2)n1 | 1 | 35 | 59 | -4 | 528 | -3 | x
O=C(CSc1nc2ccc(Cl)cc2[nH]1)NCCc1ccc(Cl)cc1 | 9 | 46* | 28 | -1 | 322 | -8 | 50*
CC(C)C1C(C#N)=C(N)Oc2n[nH]c(-c3ccccc3)c21 (stereo not drawn) | 1 | -6 | 16 | 1 | 163 | 1 | x
Cc1ccc(C)c(CSc2nnc(-c3cccs3)n2Cc2ccco2)c1 | -1 | 83* | -10 | 8 | 460 | 10 | 77*
O=C(Nc1nc2nc(-c3ccccc3)cc(-c3ccccc3)n2n1)c1ccco1 | 1 | 42* | 4 | -2 | i | 11 | 51*
CC1(CCCN2C(=O)c3ccccc3C2=O)OCCO1 | -8 | -5 | 6 | x | 102 | x | x
CCCCCCCCCCC[N+](C)(C)CC/C=C1/c2ccccc2Sc2ccc(Cl)cc21 | 2 | 47* | 38 | -1 | 287 | 5 | 52*
Cc1ccc(-n2cccc2/C=C2/C(=N)N3C(=NC2=O)SN=C3S(C)(=O)=O)cc1Cl | 1 | 65* | -46 | -1 | 348 | -10 | 52*
CC(=O)Nc1cccc(NC(=O)CCNC(=O)c2ccccc2)c1 | -5 | -4 | 5 | -7 | 165 | -3 | x
CC(C)N(C(=O)c1ccc(C(=O)Nc2ccc([N+](=O)[O-])cc2)cc1)C(C)C | -6 | 4 | -8 | -9 | 606 | 2 | x
Cc1ccc(Nc2n[nH]c(=S)s2)cc1 | x | x | 44 | -5 | x | 8 | x
COCCN(CCOC)Cc1cc(=O)oc2cc3c(cc12)CCC3 | 5 | -8 | 11 | 12 | 511 | 7 | x
Cc1cccc(N2CCN(C(=O)C3CCN(c4ncnc5c4nc4n5CCCCC4)CC3)CC2C)c1 (stereo not drawn) | 5 | 47* | -22 | 8 | 296 | 0 | 40 | ATG4B conf=63*
O=C1/C(=C/c2c[nH]c3ccccc23)CCC/C1=C\c1c[nH]c2ccccc12 | -11 | 75* | 28 | 0 | 310 | -6 | 75*
COc1ccc(NC(=O)CSc2nnnn2-c2ccc(OC)cc2)cc1 | -2 | 3 | -15 | -4 | 0 | -6 | x

Source: PubChem (several laboratories)
